From ChEMBL document CHEMBL1129044, “Potent, selective tetrahydro-beta-carboline antagonists of the serotonin 2B (5HT2B) contractile receptor in the rat stomach fundus” (J Med Chem, 1996)

What was measured:
[1] = biological target: 5-hydroxytryptamine receptor 2B (Rattus norvegicus) (UniProt P30994); experiment: Binding affinity analysed for 5-HT 2B receptor in rat stomach fundus; type: tissue-based
Method in brief: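 Rat stomach fundus strips (5HT2B): isometric contraction recorded as grams of force. Control cumulative serotonin concentration–response curve, then 1 h incubation with a single antagonist concentration per tissue, then serotonin curve repeated. K_B = [B]/(dose ratio − 1), where dose ratio is agonist ED50 with antagonist over control ED50. Reported as −log K_B.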

[2] = biological target: T1, 5-hydroxytryptamine receptor 2A (Rattus norvegicus, UniProt P14842); experiment: Binding affinity analysed on 5-HT 2A in rat […].; type: tissue-based
[3] = biological target: Serotonin receptor 2a and 2b (5HT2A and 5HT2B) (Rattus norvegicus) (UniProt P30994+P14842); experiment: Relative binding to serotonin receptors 5-HT-2B and 5-HT-2A (Ratio of […] Ki); type: protein assay
Rattus norvegicus = species on record: Rattus norvegicus; experiment: Relative binding to serotonin receptors 5-HT-2B to 5-HT2C (Ratio of […] Ki)
[4] = biological target: T1, 5-hydroxytryptamine receptor 2A; experiment: Binding affinity for 5-HT 2A in rat […]; type: tissue-based
[5] = biological target: 5-HT2C receptor (Mus musculus); experiment: Binding affinity towards 5-HT 2C receptor of mouse
[6] = biological target: 5-hydroxytryptamine receptor 2A (Rattus norvegicus) (UniProt P14842)
[7] = biological target: 5-hydroxytryptamine receptor 2A (Rattus norvegicus) (UniProt P14842); experiment: Binding affinity analysed towards 5-HT 2A in rat jugular vein
Method in brief: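 Rat external jugular vein (5HT2A), cannulated in situ and kept in Krebs' bicarbonate buffer; isometric contraction recorded. Control cumulative serotonin curve, 1 h with one antagonist concentration per tissue, serotonin curve repeated. K_B = [B]/(dose ratio − 1) from the agonist ED50 shift. Expressed as −log K_B.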

[8] = biological target: 5-hydroxytryptamine receptor 2A (Rattus norvegicus) (UniProt P14842); remark: listed apart in the source

Sequence of 5-hydroxytryptamine receptor 2B (Rattus norvegicus) (P30994 whole entry): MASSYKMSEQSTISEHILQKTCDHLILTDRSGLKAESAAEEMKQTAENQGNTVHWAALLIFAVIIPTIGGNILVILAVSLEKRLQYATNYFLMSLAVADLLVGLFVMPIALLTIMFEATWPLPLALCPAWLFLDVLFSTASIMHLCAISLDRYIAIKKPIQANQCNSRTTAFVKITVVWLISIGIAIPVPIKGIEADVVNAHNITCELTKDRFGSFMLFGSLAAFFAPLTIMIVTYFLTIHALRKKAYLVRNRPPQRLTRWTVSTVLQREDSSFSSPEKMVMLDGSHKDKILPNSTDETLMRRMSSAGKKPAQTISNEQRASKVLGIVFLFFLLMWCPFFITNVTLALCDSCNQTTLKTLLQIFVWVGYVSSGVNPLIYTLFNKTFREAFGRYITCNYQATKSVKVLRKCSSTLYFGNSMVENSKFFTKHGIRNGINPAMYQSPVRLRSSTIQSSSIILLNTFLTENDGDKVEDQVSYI
Sequence of Serotonin receptor 2a and 2b (5HT2A and 5HT2B) (Rattus norvegicus) (P14842 whole entry, looked up): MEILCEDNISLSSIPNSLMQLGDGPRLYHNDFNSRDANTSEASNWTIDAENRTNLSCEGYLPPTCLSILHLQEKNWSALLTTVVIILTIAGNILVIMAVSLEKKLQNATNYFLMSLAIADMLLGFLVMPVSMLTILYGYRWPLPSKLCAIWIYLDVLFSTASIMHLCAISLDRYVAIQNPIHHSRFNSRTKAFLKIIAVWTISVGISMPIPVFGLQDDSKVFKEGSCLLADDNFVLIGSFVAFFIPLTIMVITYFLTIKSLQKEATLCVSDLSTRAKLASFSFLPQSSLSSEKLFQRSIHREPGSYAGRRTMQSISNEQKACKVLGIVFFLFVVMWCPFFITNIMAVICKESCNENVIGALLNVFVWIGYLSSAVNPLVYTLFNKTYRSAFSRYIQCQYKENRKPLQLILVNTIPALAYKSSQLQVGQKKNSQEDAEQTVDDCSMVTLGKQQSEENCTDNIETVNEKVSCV
Sequence of Serotonin receptor 2a and 2b (5HT2A and 5HT2B) (Rattus norvegicus) (P30994 whole entry, looked up): as the sequence (P30994 whole entry) above
Sequence of 5-hydroxytryptamine receptor 2A (Rattus norvegicus) (P14842 whole entry): as the sequence (P14842 whole entry, looked up) above
T1 sequence (P14842 whole entry): as the sequence (P14842 whole entry, looked up) above

Row | SMILES | -Log KB [1] | further results
1 | CN1CC[C@@H]2CN3CCc4cccc(c43)[C@@H]2C1 | 7.34 | Ki [2]: 631 nM
2 | Cc1ccc2[nH]c3c(c2c1)CCNC3Cc1ccc(C)c(C)c1 (stereo unspecified) | 9.06 | 
3 | COc1ccc(CC2NCCc3c2[nH]c2c(C)cc(C)cc32)cc1OC (stereo unspecified) | 9.61 | 
4 | c1ccc2c3c([nH]c2c1)[C@@H]1C[C@@H]2CCCC[C@H]2CN1CC3 | 7.26 | 
5 | CCc1ccc2c(c1)C1CCNC(Cc3cccc4ccccc34)C1N2 (stereo unspecified) | 9.65 | 
6 | COc1ccc(C2NCCc3c2[nH]c2ccccc32)cc1OC (stereo unspecified) | < 6.53 | 
7 | COc1cc(CC2NCCc3c2[nH]c2ccc(C)cc32)cc(N)c1OC (stereo unspecified) | 8.89 | 
8 | CCOc1ccc(CC2NCCc3c2[nH]c2ccccc32)cc1OCC (stereo unspecified) | 8.57 | 
9 | COc1ccc(CC2NCCc3c2[nH]c2cc(C)cc(C)c32)cc1OC (stereo unspecified) | 9.34 | 
10 | c1ccc(CC2NCCc3c2[nH]c2ccccc32)cc1 (stereo unspecified) | 7.61 | 
11 | COc1ccc(CC2NCCc3c2[nH]c2c3ccc3ccccc32)cc1OC (stereo unspecified) | 9.22 | 
12 | COc1ccc(CC2NCCc3c2[nH]c2ccc(C)cc32)c(Br)c1OC (stereo unspecified) | 9.7 | Ratio [3]: 83.2; Ratio (Rattus norvegicus): 93.3; Ki [4]: 16.6 nM; Ki [5]: 18.6 nM
13 | COc1cc2c(cc1OC)CN1CCc3c([nH]c4ccccc34)[C@@H]1C2 | < 6.52 | 
14 | COc1cc(CC2NCCc3c2[nH]c2ccc(C)cc32)cc([N+](=O)[O-])c1OC (stereo unspecified) | 8.55 | 
15 | COc1cc(CC2NCCc3c2[nH]c2ccc(C)cc32)cc(I)c1OC (stereo unspecified) | 8.12 | 
16 | COc1ccc(CC2NCCc3c2[nH]c2c(F)cc(F)cc32)cc1OC (stereo unspecified) | 9.6 | 
17 | COc1ccc(CC2NCCc3c2[nH]c2ccc(Br)cc32)cc1OC (stereo unspecified) | 8.8 | 
18 | COc1cccc(CC2NCCc3c2[nH]c2ccccc32)c1 (stereo unspecified) | 8.04 | 
19 | Cc1ccc2c(c1Br)NC1C(Cc3cccc4ccccc34)NCCC21 (stereo unspecified) | 8.56 | 
20 | COc1ccc(CN2CCc3c([nH]c4ccccc34)C2)cc1OC | < 5.52 | 
21 | COC(=O)[C@@H]1[C@H]2C[C@H]3c4[nH]c5ccccc5c4CCN3C[C@@H]2CC[C@@H]1O | 6.92 | -Log KB [6]: 6.37
22 | Cc1ccc(CC2NCCc3c2[nH]c2ccccc32)cc1 (stereo unspecified) | 7.84 | 
23 | Brc1cccc2c1NC1C(Cc3cccc4ccccc34)NCCC21 (stereo unspecified) | 9.1 | 
24 | Cc1cc(Br)c2c(c1)C1CCNC(Cc3cccc4ccccc34)C1N2 (stereo unspecified) | 8.82 | 
25 | COc1ccc(CC2NCCc3c2[nH]c2ccccc32)cc1OC (stereo unspecified) | 9.17 | Ratio [3]: 97.7; Ratio (Rattus norvegicus): 186; -Log KB [7]: 7.43; Ki [4]: 66.1 nM; Ki [5]: 126 nM
26 | O=C(O)c1ccc2c(c1)C1CCNC(Cc3cccc4ccccc34)C1N2 (stereo unspecified) | < 7.5 | 

Row | SMILES | -Log KB [1] | further results
27 | COc1ccc(CC2NCCc3c2[nH]c2c(C)c(C)ccc32)cc1OC (stereo unspecified) | 10.1 | Ratio [3]: 115; Ratio (Rattus norvegicus): 102; Ki [4]: 8.71 nM; Ki [5]: 7.76 nM
28 | c1ccc2c3c([nH]c2c1)CNCC3 | < 5.52 | 
29 | COc1ccc(CC2NCCc3c2[nH]c2ccc(C)cc32)cc1OC (stereo unspecified) |  | Ki [4]: 22.4 nM
30 | COc1ccc(CC2NCCc3c2[nH]c2ccc(F)cc32)cc1OC (stereo unspecified) | 8.49 | 
31 | COc1ccc(CC2NCCc3c2[nH]c2ccc(I)cc32)cc1OC (stereo unspecified) | 9.52 | 
32 | CCCc1ccc2[nH]c3c(c2c1)CCNC3Cc1ccc(OC)c(OC)c1 (stereo unspecified) | 8.64 | 
33 | Cc1cc(NC(=O)Nc2ccc3c(ccn3C)c2)sn1 | 7.95 | 
34 | COc1ccc(CC2NCCc3c2[nH]c2c(Br)c(C)ccc32)cc1OC (stereo unspecified) | 9.02 | Ratio [3]: 3.09; Ratio (Rattus norvegicus): 2.14; Ki [4]: 2.95 nM; Ki [5]: 2.04 nM
35 | COc1ccc(CC2NCCc3c2[nH]c2ccc(C)c(F)c32)cc1OC (stereo unspecified) | 9.3 | 
36 | c1ccc2c(CC3NCCc4c3[nH]c3ccccc43)cccc2c1 (stereo unspecified) | 9.35 | 
37 | COc1ccc(CC2NCCc3c2[nH]c2ccc(OCc4ccccc4)cc32)cc1OC (stereo unspecified) | 6.73 | 
38 | COc1ccc(CC2c3[nH]c4ccc(C)cc4c3CCN2C)c(Cl)c1OC (stereo unspecified) | 8.4 | 
39 | c1ccc2c3c([nH]c2c1)C(Cc1ccc2c(c1)OCO2)NCC3 (stereo unspecified) | 8.4 | 
40 | COc1ccc(CC2(C)NCCc3c2[nH]c2ccc(C)cc32)cc1OC (stereo unspecified) | < 7.52 | 
41 | COc1ccc(CCC2NCCc3c2[nH]c2ccccc32)cc1OC (stereo unspecified) | 7.07 | 
42 | Cc1ccc2[nH]c3c(c2c1)CCNC3CC1CCCCC1 (stereo unspecified) | 8.32 | 
43 | COc1ccc(CC2NCCc3c2[nH]c2ccc(C4CCCCC4)cc32)cc1OC (stereo unspecified) | < 7.5 | 
44 | COC1=CC=C(CC2NCCc3c2n(C)c2ccc(C)cc32)CC1OC (stereo unspecified) | < 7.52 | 
45 | CCCCc1ccc2[nH]c3c(c2c1)CCNC3Cc1ccc(OC)c(OC)c1 (stereo unspecified) | < 7.5 | 
46 | Cn1ccc2cc3c(cc21)CCN3C(=O)Nc1cccnc1 | 8.48 | 
47 | COc1ccc(CC2NCCc3c2[nH]c2ccc(C)cc32)cc1O (stereo unspecified) | 9.23 | 
48 | COc1ccc(CC2NCCc3c2[nH]c2ccc(SC)cc32)cc1OC (stereo unspecified) | 9.56 | 
49 | Clc1ccc2c(c1)C1CCNC(Cc3cccc4ccccc34)C1N2 (stereo unspecified) | 9.16 | 
50 | COc1ccc(CC2NCCc3c2[nH]c2ccc(C)cc32)cc1F (stereo unspecified) | 9.42 | 
51 | COc1ccc(CC2NCCc3c2[nH]c2ccccc32)cc1 (stereo unspecified) | 8.09 | 
52 | COc1ccc2c3c([nH]c2c1)C(Cc1ccc(OC)c(OC)c1)NCC3 (stereo unspecified) | 7.31 | 

Row | SMILES | -Log KB [1] | further results
53 | COc1ccc(CC2NCCc3c2[nH]c2ccc(C)cc32)c(Cl)c1OC (stereo unspecified) | 9.8 | Ki [4]: 19.5 nM; -Log KB [8]: 8.14
54 | Cc1ccc2[nH]c3c(c2c1)CCN(C)C3Cc1cccc2ccccc12 (stereo unspecified) | 7.52 | 
55 | COc1ccc(CC2NCCc3c2[nH]c2ccc(Cl)cc32)cc1OC (stereo unspecified) | 8.36 | 
56 | CCc1ccc2[nH]c3c(c2c1)CCNC3Cc1ccc(OC)c(OC)c1 (stereo unspecified) | 9.46 | 
57 | COc1ccc(CC2NCCc3c2[nH]c2ccccc32)c(Cl)c1OC (stereo unspecified) | 9.27 | 
58 | COc1ccc(CC2NCCc3c2[nH]c2c(C)cccc32)cc1OC (stereo unspecified) | 9 | 
59 | COc1ccc(CC2NCCc3c2[nH]c2cc(C)c(C)cc32)cc1OC (stereo unspecified) | 9.71 | Ki [4]: 4.68 nM
60 | COc1ccc(CC2c3c(c4cc(C)ccc4n3C)CCN2C)c(Cl)c1OC (stereo unspecified) | < 7.52 | 
61 | Cc1ccc2[nH]c3c(c2c1)CCNC3Cc1cccc(C(F)(F)F)c1 (stereo unspecified) | 8.91 | 
62 | COc1ccc(CC2NCCc3c2[nH]c2c(Br)cc(C)cc32)cc1OC (stereo unspecified) | 8.92 | 
63 | COc1ccc(CC2NCCc3c2[nH]c2ccc(C)cc32)c(N)c1OC (stereo unspecified) | 9.02 | 
64 | Clc1ccc(CC2NCCc3c2[nH]c2ccccc32)cc1Cl (stereo unspecified) | 8.22 | 
65 | COc1ccc(CC2NCCc3c2[nH]c2ccc(C)cc32)c([N+](=O)[O-])c1OC (stereo unspecified) | 9.16 | 
66 | COc1ccc(CC2NCCc3c2[nH]c2ccc(C(C)C)cc32)cc1OC (stereo unspecified) | 8.5 | 
67 | COc1cccc2c1NC1C(Cc3cccc4ccccc34)NCCC21 (stereo unspecified) | 9.72 | 
68 | COc1ccc(CC2NCCc3c2[nH]c2ccc(-c4ccccc4)cc32)cc1OC (stereo unspecified) | < 7 | 
69 | Cc1ccc2[nH]c3c(c2c1)CCNC3Cc1cc(F)cc(F)c1 (stereo unspecified) | 9.05 | 
70 | c1ccc2cc(CC3NCCc4c3[nH]c3ccccc43)ccc2c1 (stereo unspecified) | 7.84 | 
71 | COc1ccc2[nH]c3c(c2c1)CCNC3Cc1ccc(OC)c(OC)c1 (stereo unspecified) | 8.48 | 
72 | Cc1ccc2[nH]c3c(c2c1)CCNC3Cc1ccc(F)c(F)c1 (stereo unspecified) | 8.47 | 
73 | COc1cc(CC2NCCc3c2[nH]c2ccccc32)cc(OC)c1OC (stereo unspecified) | 8.1 | 
74 | COc1ccc(CC2NCC(C)c3c2[nH]c2c(C)cccc32)cc1OC (stereo unspecified) | 9.29 | 
75 | Cn1ccc2cc(NC(=O)Nc3cccnc3)ccc21 | 7.4 | Ratio [3]: > 158; Ratio (Rattus norvegicus): 3.5; Ki [4]: > 6310 nM
76 | COc1ccc(OC)c(CC2NCCc3c2[nH]c2ccccc32)c1 (stereo unspecified) | 7.75 | 
